Bioassay records deposited in PubChem BioAssay by Johns Hopkins Ion Channel Center.
KCNK3 inh: human KCNK3 channel inhibitors, primary screen, CHO cells, FluxOR thallium flux, B-score | Potassium channel subfamily K member 3 (Homo sapiens), O14649 | FluxOR fluorescence; stronger effect = lower value | B-score at 10 µM | 340,000 tested, 0.84% active;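 active = B-score under library mean minus 4 SD, starting fluorescence ratio at most library mean plus 5 SD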;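 note: more negative B-score means stronger inhibition of thallium flux through KCNK3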
Target sequence (O14649 whole entry, looked up): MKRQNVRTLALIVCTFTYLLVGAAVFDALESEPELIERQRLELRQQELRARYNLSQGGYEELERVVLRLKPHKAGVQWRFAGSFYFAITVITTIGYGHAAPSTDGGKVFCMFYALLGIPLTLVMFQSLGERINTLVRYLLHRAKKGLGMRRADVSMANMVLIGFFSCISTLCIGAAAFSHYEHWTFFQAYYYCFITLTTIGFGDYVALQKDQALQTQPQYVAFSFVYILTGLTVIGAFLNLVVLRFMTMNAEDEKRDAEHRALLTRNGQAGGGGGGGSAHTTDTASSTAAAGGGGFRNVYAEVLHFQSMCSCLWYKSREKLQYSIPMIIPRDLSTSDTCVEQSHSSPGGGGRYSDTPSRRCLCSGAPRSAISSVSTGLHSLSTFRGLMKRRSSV
KCNQ1 act: potentiators or activators of KCNQ1 channel, primary screen, cell-based, thallium flux, high-throughput. Potassium voltage-gated channel subfamily KQT member 1 (Homo sapiens), P51787. CHO-K1 KCNQ1, thallium flux FluxOR fluorescence; stronger effect = higher value. 310,000 tested, 0.35% active. B-score at 10 µM. AID 2648, 2010;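 active = fluorescence ratio B-score, a plate-corrected score, at least three library SD, with initial intensity B-score within 5 SD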
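System: CHO-K1 cells stably expressing KCNQ1 / Medium: assay buffer for compound exposure, DMSO matched across wells / Reagent: thallium- and potassium-containing depolarizing buffer / Compound: one concentration, matched DMSO / Incubation: 20 min compound pretreatment at room temperature / Measured by: kinetic FluxOR fluorescence, 10 s baseline plus 110 s post-stimulus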
KCNK9 block: KCNK9 potassium channel inhibitors, primary screen, HEK293 cells, thallium flux | FluxOR thallium flux fluorescence; stronger effect = lower value | B-score at 10 µM | 310,000 tested, 1.2% active | AID 488922, 2010;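 active = ratio B-score over 3 SD below the library mean, with starting fluorescence within 5 SD of its mean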;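 note: negative B-score means less thallium flux so channel inhibition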
hERG protect: hERG rescue from dofetilide block, primary screen, cell-based, CHO-hERG, FluxOR thallium flux, dofetilide IC70; Voltage-gated inwardly rectifying potassium channel KCNH2 (Homo sapiens), Q12809; dofetilide IC70 present; activation (rescue from dofetilide block), less the hit threshold, % at 10 µM; 310,000 tested, 0.51% active; AID 1511, 2009;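 active = activation above the mean of controls blocked by dofetilide plus 5 SD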;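 note: thallium influx through hERG after potassium depolarization seen as dye fluorescence rise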
Kir21 block: inhibitors of mouse Kir2.1 inward-rectifier potassium channel; Inward rectifier potassium channel 2 (Mus musculus), P35561; 310,000 tested, 0.85% active; AID 1672, 2009; B-score at 10 µM; HEK293-Kir2.1, FluxOR thallium flux fluorescence; stronger effect = lower value;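 active = fluorescence ratio B-score at or below minus 3 SD of library scores, with starting-brightness B-score within 2 SD, cut at about -4.2 in these data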;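 note: channel flux triggered by added potassium and thallium sulfate stimulus; B-score of peak minus minimum fluorescence over baseline after thallium stimulus; more negative B-score means stronger Kir2.1 block with less thallium influx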
KCNQ1 block: inhibitors of human KCNQ1 channel, primary screen, cell-based, thallium flux, high-throughput; 310,000 tested, 1.3% active; AID 2642, 2010; B-score at 10 µM; CHO-K1 KCNQ1, FluxOR thallium flux fluorescence; stronger effect = higher value; Potassium voltage-gated channel subfamily KQT member 1 (Homo sapiens), P51787;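 active = compounds whose thallium flux B-score, printed positive for inhibition, exceeds three library SD while starting fluorescence stays within three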;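 note: channel opened by potassium depolarization with thallium stimulus after 20 min compound exposure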
Active calls of the source: *; i = inactive; x = not tested or not shown. Hits are enriched below; roughly 3.7% of the tested compounds scored in any of these assays.

SMILES | KCNK3 inh | KCNQ1 act | KCNK9 block | hERG protect | Kir21 block | KCNQ1 block
CCN(CC)CCN(C(=O)c1ccc2c(c1)CCCC2)c1nc2ccc(OC)cc2s1 | i | i | i | -29 | -0.66 | 12*
Cc1c(Cl)cccc1NC(=O)CNC(=O)C1CCN(C(=O)Nc2ccccc2)CC1 | i | x | x | x | x | x
Cc1ccc(C(=O)NCc2ccco2)c(C)c1 | i | i | i | -5 | -1.6 | i
NC(=O)COC(=O)c1c2c(nc3ccccc13)CCCCC2 | i | i | i | -4 | 1.6 | i
COc1cc(S(=O)(=O)NCC2COCCO2)ccc1-n1cnnn1 (stereo unspecified) | i | i | i | 5.8* | -0.01 | i
Cc1nn(-c2ccccc2)c(Cl)c1/C=N/NC(=O)c1ccncc1 | i | i | i | -8 | 0.28 | i
Cc1ccc(CNC(=O)N2CCN(c3ccc(C)cc3)CC2)cc1 | i | i | i | -8 | 0.01 | i
CC(C)CCNC(=O)C(c1ccc(O)cc1)N(C(=O)C1COc2ccccc2O1)c1cccc(O)c1 (stereo unspecified) | i | i | i | -13 | -1.1 | 7*
CCC(NC(=S)NC1CCCCC1)c1ccc(C(C)C)cc1 (stereo unspecified) | i | i | i | -9 | 0.88 | 10*
CC1CCN(c2ccccc2NC(=S)NC(=O)c2cccs2)CC1 | i | 14* | i | -2 | -0.02 | i
Cc1ccc(-c2nn(-c3ccccc3)cc2/C=N/n2c(-c3ccncc3)n[nH]c2=S)cc1 | i | i | i | -3 | -1.3 | i
CCCc1cc(=O)oc2cc(C)cc(OCC(=O)NCCCN3CCOCC3)c12 | i | i | i | -4 | 0.17 | i
Oc1ccccc1N=Nc1nc(-c2ccccc2)c(-c2ccccc2)[nH]1 | i | i | i | -19 | -0.06 | 10*
O=C(NC(=S)Nc1ccccn1)c1cc(-c2ccccc2)nc2ccccc12 | i | 8* | i | 4 | 1.6 | i
O=C(Nc1cccc(F)c1)c1cccc2c1C(=O)N(C1CCCCC1)C2 | i | i | -11* | -5 | -0.76 | i
CCCCCc1ccc(OCCCC[n+]2cccc(C)c2)c(CCCCC)c1 | i | i | -7.5* | -27 | -5.1* | 10*
CCc1ccc(-c2cc(C(=O)O)c3ccccc3n2)s1 | i | i | i | -3 | -2.1 | i
NC(N)=NC(=O)c1nc(Cl)c(N2CCCCCC2)nc1N | -9.8* | x | x | x | x | x
N#Cc1ccc(CSc2nnc(Cc3cccs3)n2Cc2ccco2)cc1 | i | i | i | -3 | -6.1* | i
COc1ccc(-c2nn(-c3ccccc3)cc2C(=O)OCC(=O)c2ccc(C)c([N+](=O)[O-])c2)cc1 | i | i | i | -15 | 0.09 | 8*
CCOc1ccccc1NC(=O)C(OC(=O)c1ccccc1O)c1ccccc1 (stereo unspecified) | i | i | i | -7 | -1.6 | i
O=C(NC(=S)Nc1ccc2c(c1)OCCO2)c1ccccc1 | i | i | i | -10 | 0.85 | i
COC(=O)c1c(NC(=O)C(C)(C)C)csc1C | i | i | i | 8.2* | -0.36 | i
CC(C)(C)C(CO)NC(=O)c1ccc[nH]1 (stereo unspecified) | i | x | x | x | x | x
COc1cc(C)ccc1OCC(=O)Nc1ccccc1N1CCOCC1 | i | x | x | x | x | x
SMILES | KCNK3 inh | KCNQ1 act | KCNK9 block | hERG protect | Kir21 block | KCNQ1 block
Cc1ccc(OCC(=O)NNC(=S)NC(=O)C2CC2)c(C)c1 | i | i | i | -10 | 0.25 | i
O=C(NC1CCCC1)c1cccnc1N1CCCCCC1 | i | i | i | 5.0* | 0.48 | i
CCn1c(SCC(=O)N2CCCc3ccccc32)nc2cccnc21 | i | i | i | -14 | -4.9* | i
Cc1cc(C)c(Cc2c(C)nc3c(C(=O)NCc4ccco4)cnn3c2C)c(C)c1 | i | i | -7.3* | -16 | 0.01 | i
CCn1c(=O)c(CCC(=O)NCCN2CCOCC2)c(C)c2c(C)nn(-c3ccccc3)c21 | i | i | i | -10 | -1.6 | i
CCc1nnc(NS(=O)(=O)c2ccc(NC(=O)OC)cc2)s1 | i | i | i | -11 | 0 | i
CCCCC(=Nc1ccccc1OC)C1=C(O)CC(c2ccccc2)CC1=O (stereo unspecified) | i | i | i | -12 | -1.5 | 7*
CCc1ccccc1NC(=O)C1=CN2CCS(=O)(=O)N=C2C=C1 | i | x | x | x | x | x
COc1cccc(OCC(=O)NNC(=O)C(=O)Nc2ccc(OC)cc2OC)c1 | i | 11* | i | 23* | 0.56 | i
CCCc1ccc(-c2ccc(C(=O)O)cc2)nc1 | i | i | i | 5.9* | 1.9 | i
Cc1ccc(S(=O)(=O)NCCc2ccccc2)cc1 | i | i | i | -8 | -1.4 | i
Cc1cc2c(cc1C)CSC(c1ccccc1OC(=O)C(C)(C)C)SC2 | i | i | i | -12 | -0.05 | 6*
COc1ccc2[nH]cc(CCNC(=O)Cn3cc(C)c(=O)[nH]c3=O)c2c1 | i | x | x | x | x | x
Cc1sc2ncnc(N3CCN(CCOc4ccc(Cl)cc4)CC3)c2c1C | -11* | i | i | -14 | 0.22 | 11*
COc1ccc(O)c(C(=O)CC(=O)c2ccccc2)c1 | x | i | i | 0 | 1.3 | i
COc1ccc(C(=O)CC(=O)C(=O)Nc2ccc(Cl)cc2)cc1 | i | i | i | 13* | -0.34 | i
O=C(COc1ccc(Cl)cc1)N(Cc1ccccc1)c1nc(-c2ccccc2)cs1 | i | i | i | -13 | -2.4 | i
CCCC(=O)Nc1nc(C)c(-c2csc(Nc3ccccc3OC)n2)s1 | i | i | i | -14 | -0.06 | i
